Values after ≈ are worked out from the molar mass of the structure shown. Peptide text beside a SMILES is read from it.

One series relates to Bacillus subtilis. The series is described as follows: Antibacterial activity against Bacillus subtilis NBRC 3513 after overnight incubation by microplate dilution method. The class given is functional. The essentials:
(§1)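 MIC read by microplate broth dilution with an inoculum of 10^6 organisms per ml of medium. Each peptide was tested 7–10 times.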

The next series concerns Priestia megaterium. The series is described as follows: Antibacterial activity against Bacillus megaterium ATCC 19213 after overnight incubation by microplate dilution method. It is filed as functional. The essentials: as §1
For series [1], the system named is Staphylococcus epidermidis. Briefly: Antibacterial activity against Staphylococcus epidermidis NBRC 12933 after overnight incubation by microplate dilution method. It is filed as functional. The gist of the method:
as §1

The subject of the next series is Staphylococcus aureus. The series is described as follows: Antibacterial activity against Staphylococcus aureus NBRC 12732 after overnight incubation by microplate dilution method. It is filed as functional. The gist of the method:
as §1

A further series deals with Pseudomonas aeruginosa. The series is described as follows: Antibacterial activity against Pseudomonas aeruginosa NBRC 3080 after overnight incubation by microplate dilution method. The class given is functional. The gist of the method:
as §1

Another series relates to Escherichia coli. Briefly: Antibacterial activity against Escherichia coli NBRC 12734 after overnight incubation by microplate dilution method. The class given is functional. The gist of the method: as §1
A short description of series [2]: Hemolytic activity against sheep RBC at 20 to 100 uM after 30 mins by spectrophotometry. It is filed as ADME, cell-based, Ovis aries. As to conditions: erythrocyte, 0.5 h. The gist of the method: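 Sheep erythrocytes were exposed to a range of peptide concentrations to build hemolysis (%) dose–response curves. The experiment was run three times per peptide.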

For `CC(C)C[C@@H]1NC(=O)[C@H](CCCN)NC(=O)[C@H](C(C)C)NC(=O)[C@@H]2C[C@H](N)CN2C(=O)[C@@H](Cc2ccccc2)NC(=O)[C@H](CC(C)C)NC(=O)[C@H](CCCN)NC(=O)[C@H](C(C)C)NC(=O)[C@@H]2CCCN2C(=O)[C@@H](Cc2ccccc2)NC1=O`, the MIC was 6.25 mg/L (≈ 5.4 µM) in the series on Bacillus subtilis; 6.25 mg/L (≈ 5.4 µM) with Priestia megaterium; 6.25 mg/L (≈ 5.4 µM) in series [1]; 12.5 mg/L (≈ 10.8 µM) against Staphylococcus aureus; 50 mg/L (≈ 43.2 µM) in the series with Pseudomonas aeruginosa; 25 mg/L (≈ 21.6 µM) against Escherichia coli. Besides, the Activity entry in series [2] is “Toxic”.
`CCCCCCCC(=O)N[C@H]1C[C@H]2C(=O)N[C@@H](C(C)C)C(=O)N[C@@H](CCCN)C(=O)N[C@@H](CC(C)C)C(=O)N[C@H](Cc3ccccc3)C(=O)N3CCC[C@H]3C(=O)N[C@@H](C(C)C)C(=O)N[C@@H](CCCN)C(=O)N[C@@H](CC(C)C)C(=O)N[C@H](Cc3ccccc3)C(=O)N2C1`: the MIC was determined as 12.5 mg/L (≈ 9.75 µM) in the series with Bacillus subtilis; 6.25 mg/L (≈ 4.87 µM) against Priestia megaterium; 6.25 mg/L (≈ 4.87 µM) in series [1]; 6.25 mg/L (≈ 4.87 µM) against Staphylococcus aureus; 50 mg/L (≈ 39 µM) with Pseudomonas aeruginosa; 50 mg/L (≈ 39 µM) in the series with Escherichia coli. Besides, the Activity result in series [2] is reported as “Toxic”.
For the compound `CC(C)C[C@@H]1NC(=O)[C@H](CCCN)NC(=O)[C@H](C(C)C)NC(=O)[C@@H]2C[C@@H](N)CN2C(=O)[C@@H](Cc2ccccc2)NC(=O)[C@H](CC(C)C)NC(=O)[C@H](CCCN)NC(=O)[C@H](C(C)C)NC(=O)[C@@H]2CCCN2C(=O)[C@@H](Cc2ccccc2)NC1=O`, the MIC in the series with Bacillus subtilis is 6.25 mg/L (≈ 5.4 µM); against Priestia megaterium, 6.25 mg/L (≈ 5.4 µM); in series [1] it was 6.25 mg/L (≈ 5.4 µM); against Staphylococcus aureus it was 12.5 mg/L (≈ 10.8 µM); against Pseudomonas aeruginosa, 50 mg/L (≈ 43.2 µM); against Escherichia coli, 25 mg/L (≈ 21.6 µM). Besides, the Activity result in series [2] is reported as “Toxic”.
Consider `CC(C)C[C@@H]1NC(=O)[C@H](CCCN)NC(=O)[C@H](C(C)C)NC(=O)[C@@H]2CCCN2C(=O)[C@@H](Cc2ccccc2)NC(=O)[C@H](CC(C)C)NC(=O)[C@H](CCCN)NC(=O)[C@H](C(C)C)NC(=O)[C@@H]2CCCN2C(=O)[C@@H](Cc2ccccc2)NC1=O` [GRAMICIDIN S] (HELM PEPTIDE1{L.[dF].P.V.[Orn].L.[dF].P.V.[Orn]}$PEPTIDE1,PEPTIDE1,1:R1-10:R2$$$V2.0), for which the MIC with Bacillus subtilis was found to be 3.13 mg/L (≈ 2.74 µM); against Priestia megaterium, 3.13 mg/L (≈ 2.74 µM); in series [1] it was 3.13 mg/L (≈ 2.74 µM); in the series with Staphylococcus aureus, 3.13 mg/L (≈ 2.74 µM); against Pseudomonas aeruginosa it was 25 mg/L (≈ 21.9 µM); with Escherichia coli, 25 mg/L (≈ 21.9 µM).

In general, MIC refers to the least concentration at which growth counts as inhibited. Read a high MIC as a less susceptible organism.
